Published values from different studies.
Each line is one published result; the experiments were not run side by side.
Target: NT-3 growth factor receptor (NTRK3, Homo sapiens, UniProt Q16288)

SMILES	test	conditions	measurement	result
O=C(Nc1cnn2ccc(N3CCC[C@@H]3c3cc(F)ccc3F)nc12)N1CC[C@H](O)C1	enzyme activity, inhibitor, FRET	1 µM	inhibition	100%
Cc1noc([C@H]2C[C@@H](c3ccc(C(F)(F)F)cc3)CN(C(=O)N3CCS(=O)(=O)C3)C2)n1	cell-free assay, competition with immobilised ligand	1 µM	remaining binding	100%
Cc1ccc(C(=O)NCc2ccsc2)cc1C#Cc1cn(C(C)C)c2ncnc(N)c12	enzyme activity, inhibitor	1 µM	activity vs control	29%
Cc1cnc(NC2CCOCC2)nc1-n1cnc(C(=O)NC(CN)c2cc(F)cc(Cl)c2)c1 (stereo not shown)	enzyme activity, inhibitor, radiometric	1 µM	remaining activity	93%
Cc1ccc(NC(=O)c2ccc(C)c(C(F)(F)F)c2)cc1C#Cc1nn(C2CCC(O)CC2)c2ncnc(N)c12 (stereo not shown)	cell-free assay	10 µM	remaining signal	17%
Cc1c(NC(=O)c2cc(C(N)=O)nc3cc(F)ccc23)c(C(F)(F)F)nn1Cc1ccc(C(C)(C)C)cc1	cell-free assay, competition with immobilised ligand	1 µM	remaining binding	100%
COc1cc2c(Nc3ccc(Br)cc3F)ncnc2cc1OCC1CCN(C)CC1	cell-free assay	0.5 µM	remaining signal	72.2%
O=C(Nc1cccc(C(=O)Nc2ccc3[nH]ncc3c2)c1)Nc1ccccc1C(F)(F)F	enzyme activity, inhibitor, FRET	1 µM	inhibition	23.7%
O=C1Nc2ccc(Cl)cc2C1=Cc1cc(Cl)c(O)c(Cl)c1	cell-free assay	0.5 µM	remaining signal	44.8%
O=C(NC[C@@H]1[C@H]2CN(C(=O)OCc3cc(C(F)(F)F)cc(C(F)(F)F)c3)C[C@@H]12)c1ccc2[nH]nnc2c1	cell-free assay, competition with immobilised ligand	1 µM	remaining binding	91%
N#CCCc1ccc2c(c1)-c1[nH]c3ccc([N+](=O)[O-])cc3c1CC(=O)N2	cell-free assay	0.5 µM	remaining signal	61.2%
Cc1sc(C(=O)NC2COC2)cc1-n1cc(NC(=O)Nc2c(F)cccc2Cl)cn1	enzyme activity, inhibitor	10 µM	remaining activity	86%
O=C(Nc1ccc2[nH]ncc2c1)c1cccc(NC(=S)Nc2ccc(F)cc2F)c1	enzyme activity, inhibitor, FRET	1 µM	inhibition	12.5%
CN(C(=O)c1ccccc1)c1cc(N(C)c2ccc3c(c2)CCc2ccc(C(=O)NCCN4CCOCC4)cc2C3=O)ccc1F	cell-free assay, competition with immobilised ligand	1 µM	remaining binding	90%
O=C(Nc1cccc(Cl)c1)Nc1cccc(C(=O)Nc2ccc3[nH]ncc3c2)c1	enzyme activity, inhibitor, FRET	1 µM	inhibition	19.7%
COCCOc1nc(-c2ccc(Cl)nc2)nc2c1CN(C(=O)c1ncn3ccccc13)CC2	cell-free assay, competition with immobilised ligand	0.1 µM	remaining binding	100%
O=C(Nc1ccc2[nH]ncc2c1)c1cccc(NC(=S)Nc2cc(C(F)(F)F)cc(C(F)(F)F)c2)c1	enzyme activity, inhibitor, FRET	1 µM	inhibition	11.8%
CC(C)(C)c1nc2c(s1)c1nc(N)ncc1c1ccc(NS(=O)(=O)c3c(F)cccc3F)c(F)c12	enzyme activity, inhibitor, radiometric	1 µM	remaining activity	82%
Cc1c(C(=O)O)cc(-c2ccc(C3CCNCC3)cc2)c2ccc(-c3ccc(C(F)(F)F)cc3)cc12	cell-free assay, competition with immobilised ligand	1 µM	remaining binding	100%
COc1cc2ncnc(Nc3ccc(F)c(Cl)c3)c2cc1OCCCN1CCOCC1	cell-free assay	0.5 µM	remaining signal	103%
CN(C)C(=O)Cn1cc(-c2nc([C@@](C)(c3ccc(-c4cnc(N)nc4)cc3)C3CC3)no2)cn1	cell-free assay, competition with immobilised ligand	1 µM	remaining binding	92%
O=C(Nc1ccc(F)cc1)Nc1cccc(C(=O)Nc2ccc3[nH]ncc3c2)c1	enzyme activity, inhibitor, FRET	1 µM	inhibition	13%
O=C(O)[C@H]1[C@H](Cn2nnc3ccccc3c2=O)CC[C@@H]1C(=O)c1ccc(OCCC2CCOCC2)cc1	cell-free assay, competition with immobilised ligand	1 µM	remaining binding	82%
O=C(Nc1ccccc1)Nc1cccc(C(=O)Nc2ccc3[nH]ncc3c2)c1	enzyme activity, inhibitor, FRET	1 µM	inhibition	12.7%
Nc1ncnc2occ(-c3ccc(NC(=O)Nc4cc(C(F)(F)F)ccc4F)cc3)c12	cell-free assay	20 µM	remaining signal	0.25%
